Active and inactive are the calls of the source. No cut-off for these calls is given here.
Assays:
[1] = target: T1, Prostaglandin G/H synthase 2 (Homo sapiens) (UniProt P35354); assay: Inhibition of LPS-stimulated human whole blood COX-2 assessed as inhibition of PGE2 production at 10 uM by EIA
T1 sequence (whole entry): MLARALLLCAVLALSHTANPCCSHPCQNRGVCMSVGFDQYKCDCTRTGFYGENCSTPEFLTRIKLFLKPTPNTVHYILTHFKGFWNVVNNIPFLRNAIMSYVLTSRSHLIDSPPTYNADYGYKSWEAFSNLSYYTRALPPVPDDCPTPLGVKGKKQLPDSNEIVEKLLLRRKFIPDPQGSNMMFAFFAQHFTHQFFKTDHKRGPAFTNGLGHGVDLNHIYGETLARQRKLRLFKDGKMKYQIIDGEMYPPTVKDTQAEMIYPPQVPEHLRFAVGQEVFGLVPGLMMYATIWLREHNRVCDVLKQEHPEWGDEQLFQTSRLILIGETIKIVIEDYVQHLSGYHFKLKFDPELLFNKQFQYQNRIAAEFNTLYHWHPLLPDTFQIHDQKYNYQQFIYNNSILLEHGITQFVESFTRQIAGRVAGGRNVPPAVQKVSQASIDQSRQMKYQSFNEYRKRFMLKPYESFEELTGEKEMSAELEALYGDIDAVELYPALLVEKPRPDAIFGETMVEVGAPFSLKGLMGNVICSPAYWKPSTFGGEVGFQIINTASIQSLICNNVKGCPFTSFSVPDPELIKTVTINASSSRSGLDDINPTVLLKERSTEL
How it was run: (§1)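 Human whole blood COX assay, with COX-1 and COX-2 read as prostaglandin biosynthesis. Relative inhibition (%) was taken at fixed test concentrations of 10 and 100 μM. Mean ± SEM, n = 3−6.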

[2] = target: T1, Prostaglandin G/H synthase 2 (Homo sapiens); assay: Inhibition of LPS-stimulated human whole blood COX-2 assessed as inhibition of PGE2 production at 100 uM by EIA; how it was run: as §1
[3] = target: T2, Prostaglandin G/H synthase 1 (Homo sapiens, UniProt P23219); assay: Inhibition of human whole blood COX-1 assessed as inhibition of TXB2 production by EIA
How it was run: (§2)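 Human whole blood COX-1 and COX-2 assay run over a range of test concentrations. IC50 was fitted to a four-parameter logistic dose−response curve, and the COX-1/COX-2 ratio was computed from the two IC50 values. Mean ± SEM, n = 3−6.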

[4] = target: T3, Prostaglandin G/H synthase 2 (Homo sapiens, UniProt P35354); assay: Inhibition of LPS-stimulated human whole blood COX-2 assessed as inhibition of PGE2 production by EIA; how it was run: as §2
T3 sequence (P35354 whole entry): T1 sequence (whole entry)

Homo sapiens = species: Homo sapiens; assay: Selectivity index, ratio of IC50 for human COX1 to IC50 for human COX2; how it was run: as §2
Rattus norvegicus [5] = assay: Antiinflammatory activity against Wistar rat assessed as inhibition of carrageenan induced edema volume at 37.3 uM/kg, po administered 1 hr prior carrageenan-challenge measured after 3 hrs post challenge; format: functional
How it was run: (§3)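 Oral dose of 37.3 μM/kg. Carrageenan (1%) was injected intradermally into the left hindpaw 1 h later. Edema was measured 3 h and 6 h after challenge, and relative inhibition of the edema volume increase was calculated. Mean ± SEM, n = 3−6.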

Rattus norvegicus [6] = assay: Antiinflammatory activity against Wistar rat assessed as inhibition of carrageenan induced edema volume at 37.3 uM/kg, po administered 1 hr prior carrageenan-challenge measured after 6 hrs post challenge; format: functional; how it was run: as §3
[7] = target: T2, Prostaglandin G/H synthase 1; assay: Inhibition of human whole blood COX-1 assessed as inhibition of TXB2 production at 10 uM by EIA; how it was run: as §1
[8] = target: T2, Prostaglandin G/H synthase 1; assay: Inhibition of human whole blood COX-1 assessed as inhibition of TXB2 production at 100 uM by EIA; how it was run: as §1
Rattus norvegicus [9] = assay: Toxicity in rat assessed as gastric ulcerogenic activity at 0.37 to 7.45 mM/kg, po measured after 8 hrs; format: organism-based, Stomach; settings: in vivo
How it was run: (§4)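 Rats were given oral doses of 0.37, 0.75, 1.12, 1.86, 3.73 or 7.45 mM/kg. Stomachs were removed 8 h later and scored for hemorrhagic damage. Mean ± SEM, n = 3−6.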

Rattus norvegicus [10] = assay: Antiinflammatory activity against Wistar rat assessed as inhibition of carrageenan induced edema volume at 3.73 to 37.3 uM/kg, po administered 1 hr prior carrageenan-challenge measured after 3 to 6 hrs post challenge; format: functional, organism-based
How it was run: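 Rats dosed orally at 3.73, 11.2 or 37.3 μM/kg. Carrageenan (1%) was injected intradermally into the left hindpaw 1 h after dosing. Footpad edema was measured 3 and 6 h after carrageenan, and relative inhibition of the edema volume increase was calculated. Mean ± SEM, n = 3−6.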

Rattus norvegicus [11] = assay: Toxicity in rat assessed as gastric ulcerogenic activity at 7.45 mM/kg, po measured after 8 hrs; format: organism-based, Stomach; settings: in vivo, 7450 µM; how it was run: as §4

T2 sequence (P23219 whole entry): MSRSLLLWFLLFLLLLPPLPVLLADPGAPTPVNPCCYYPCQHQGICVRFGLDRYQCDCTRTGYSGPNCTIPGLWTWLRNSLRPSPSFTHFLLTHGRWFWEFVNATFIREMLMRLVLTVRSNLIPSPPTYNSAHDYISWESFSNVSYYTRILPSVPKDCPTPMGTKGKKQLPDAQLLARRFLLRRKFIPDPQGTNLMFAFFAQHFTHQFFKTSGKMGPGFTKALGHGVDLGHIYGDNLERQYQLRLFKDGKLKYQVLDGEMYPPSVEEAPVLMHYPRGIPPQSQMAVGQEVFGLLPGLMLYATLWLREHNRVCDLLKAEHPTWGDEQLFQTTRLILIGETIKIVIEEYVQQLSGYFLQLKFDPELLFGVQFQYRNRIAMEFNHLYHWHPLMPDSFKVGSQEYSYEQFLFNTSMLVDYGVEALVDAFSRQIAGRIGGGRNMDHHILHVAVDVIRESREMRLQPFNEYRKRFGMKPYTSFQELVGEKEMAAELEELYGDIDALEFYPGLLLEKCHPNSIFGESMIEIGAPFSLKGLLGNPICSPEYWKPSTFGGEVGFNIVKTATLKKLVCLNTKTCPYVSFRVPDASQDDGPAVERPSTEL

| Structure (SMILES) | inhibition [1] | inhibition [2] | IC50 [3] | IC50 [4] | Ratio IC50 (Homo sapiens) | inhibition (INH) (Rattus norvegicus [5]) | inhibition (INH) (Rattus norvegicus [6]) | inhibition [7] | inhibition [8] | Activity (Rattus norvegicus [9]) | inhibition (Rattus norvegicus [10]) | Activity (Rattus norvegicus [11]) |
| --- | --- | --- | --- | --- | --- | --- | --- | --- | --- | --- | --- | --- |
| CC(C(=O)O)c1ccc(N[C@H]2CCC[C@@H]2O)cc1F (stereo not given in full) | 45.3% | 77.6% | 9 µM | 14 µM | 0.7 | 20.6% | 5.7% | 54.6% | 83.4% |  |  |  |
| CC(C(=O)O)c1ccc(N[C@H]2CCCC[C@@H]2O)cc1F (stereo not given in full) | 28.3% | 76.7% |  |  |  | <0% | <0% | 0% | 0% |  |  |  |
| CC(C(=O)O)c1ccc(SC2CCCC2=O)cc1F (stereo not given) | 55.5% | 93.1% |  |  |  | 38% | 27.2% | 0% | 60.7% |  |  |  |
| CC(C(=O)O)c1c(F)cc(CC2CCCC2=O)cc1Br (stereo not given) | 0% | 0% |  |  |  | <0% | <0% | 13.8% | 49.7% |  |  |  |
| CC(C(=O)O)c1ccc(Cc2ccsc2)cc1F (stereo not given) | 60.2% | 99.5% | 9.5 µM | 8.3 µM | 1.2 | 40.2% | 33.4% | 53.9% | 87.4% | Toxic |  |  |
| CC(C(=O)O)c1ccc(S[C@H]2CCC[C@@H]2O)cc1F (stereo not given in full) | 0% | 64.4% |  |  |  | <0% | <0% | 0% | 47.6% |  |  |  |
| CC(C(=O)O)c1ccc(OC2CCCC2=O)cc1F (stereo not given) | 27.6% | 82.5% | 1.5 µM | 24.1 µM | 0.1 | 30.3% | 25% | 80.6% | 82.3% |  |  |  |
| CCC(Cc1ccc(C(C)C(=O)O)c(F)c1)C(C)=O (stereo not given) | 0% | 82.2% |  |  |  | 20.9% | 20.2% | 78% | 98.1% |  |  |  |
| CC(C(=O)O)c1ccc(SC2CCCC2)cc1F (stereo not given) | 15.6% | 80.1% |  |  |  | <0% | 9.5% | 4.7% | 87.9% |  |  |  |
| CC(C(=O)O)c1ccc(Cc2ccco2)cc1F (stereo not given) | 64.1% | 96.1% | 21.6 µM | 4.1 µM | 5.3 | 38.9% | 45.8% | 26.3% | 79.9% | Non-toxic |  |  |
| CC(C(=O)O)c1cc(F)c(CC2CCCC2=O)cc1F (stereo not given) | 15% | 84.8% |  |  |  | <0% | <0% | 0% | 81% |  |  |  |
| CC(C(=O)O)c1ccc(Cc2cccs2)cc1F (stereo not given) | 45.8% | 89.2% | 19.9 µM | 13 µM | 1.5 | 12.5% | 28% | 27.4% | 76.5% |  |  |  |
| CCC(=O)C(C)Cc1ccc(C(C)C(=O)O)c(F)c1 (stereo not given) | 0% | 0% |  |  |  | <0% | <0% | 0% | 13.5% |  |  |  |
| Cc1ccc(-c2cc(C(F)(F)F)nn2-c2ccc(S(N)(=O)=O)cc2)cc1 |  |  |  |  | 22.7 |  |  |  |  |  |  |  |
| CC(C(=O)O)c1ccc(Cc2ccoc2)cc1F (stereo not given) | 58.7% | 90.9% | 30.1 µM | 4 µM | 7.6 | 32.7% | 45.2% | 30.9% | 57.5% | Non-toxic |  |  |
| CC(C(=O)O)c1ccc(CC2CCCC2=O)cc1 (stereo not given) [LOXOPROFEN] | 53.2% | 97.4% |  |  | 2.3 | 44% | 53.1% | 35% | 87.5% | Toxic |  |  |
| CC(C(=O)O)c1ccc(O[C@H]2CCC[C@@H]2O)cc1F (stereo not given in full) | 25.4% | 80.2% |  |  |  | <0% | 13.3% | 10.4% | 78.2% |  |  |  |
| CC(C(=O)O)c1ccc(CC2CCCC2=O)cc1F (stereo not given) | 44.2% | 81.8% |  |  | 1.7 | 41.8% | 54.1% | 32.7% | 85.7% | Non-toxic | Active |  |
| CC(C(=O)O)c1ccc(OC2CCCC2)cc1F (stereo not given) | 39.7% | 96.4% | 3 µM | 26.3 µM | 0.1 | 40.4% | 51.9% | 65% | 81.4% | Non-toxic |  | Non-toxic |
| CC(C(=O)O)c1c(F)cc(CC2CCCC2=O)cc1-c1ccc(O)cc1 (stereo not given) | 15.4% | 38% |  |  |  | <0% | <0% | 0% | 7.2% |  |  |  |
| CC(C(=O)O)c1ccc(NC2CCCCC2)cc1F (stereo not given) | 0% | 30% |  |  |  | <0% | 19.2% | 0% | 0% |  |  |  |
| CC(C(=O)O)c1ccc(NC2CCCC2)cc1F (stereo not given) | 40.7% | 91.9% | 15.6 µM | 21.3 µM | 0.7 | 45.5% | 60.1% | 34.7% | 92% | Non-toxic | Active | Non-toxic |
| CC(C(=O)O)c1c(F)cc(CC2CCCC2=O)cc1F (stereo not given) | 0% | 70.9% |  |  |  | 21.6% | 17.7% | 11.3% | 79.3% |  |  |  |
